Results: ChEMBL document CHEMBL1150378, “Synthesis and in vitro antiprotozoal activities of water-soluble, inexpensive 3,7-bis(dialkylamino)phenoxazin-5-ium derivatives” (J Med Chem, 2008)

Key:
[1] = Selectivity index, Ratio of IC50 for rat L6 cells to IC50 for Leishmania donovani MHOM-ET-67/L82 axenic amastigotes; type: functional
Summary of the method: (§1)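 Selectivity index is the L6 myoblast cytotoxicity IC50 divided by the IC50 against the respective parasite. Both IC50 values come from two replicate experiments, with compounds diluted from 10 mg/mL DMSO stocks and final DMSO at most 1%.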

L6 = experiment: Cytotoxicity against rat L6 cells; type: cell-based
Summary of the method: (§2)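 Test compounds were made up as 10 mg/mL stocks in 100% DMSO, warmed or sonicated to dissolve, then diluted in serum-free medium and brought to working concentration in complete medium without hypoxanthine. DMSO was at most 1% in the top-concentration wells. IC50 was determined by previously described methods, with values from two replicate experiments. Reference drugs were chloroquine, melarsoprol, benznidazole, miltefosine and podophyllotoxin (L6).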

[2] = tested on: Trypanosoma brucei rhodesiense; experiment: Antitrypanosomal activity against Trypanosoma brucei rhodesiense STIB900; type: functional, organism-based; summary of the method: as §2
[3] = Selectivity index, Ratio of IC50 for rat L6 cells to IC50 for Trypanosoma cruzi Tulahuen C2C4; type: functional; summary of the method: as §1
Leishmania donovani = experiment: Antileishmanial activity against Leishmania donovani MHOM-ET-67/L82 axenic amastigotes; type: functional, organism-based; summary of the method: as §2
[4] = Selectivity index, Ratio of IC50 for rat L6 cells to IC50 for Plasmodium falciparum K1; type: functional; summary of the method: as §1
[5] = Selectivity index, Ratio of IC50 for rat L6 cells to IC50 for Trypanosoma brucei rhodesiense STIB900; type: functional; summary of the method: as §1
Trypanosoma cruzi = experiment: Antitrypanosomal activity against Trypanosoma cruzi Tulahuen C2C4; type: functional, organism-based; summary of the method: as §2
Plasmodium falciparum = experiment: Antiplasmodial activity against chloroquine and pyrimethamine-resistant Plasmodium falciparum K1; type: functional, organism-based
Summary of the method: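 Compounds were prepared as 10 mg/mL DMSO stocks, diluted in serum-free medium, then brought to test concentrations in complete medium without hypoxanthine. DMSO was at most 1% in the top-concentration wells. IC50 values come from two replicate experiments, with chloroquine as the reference standard. Rat L6 myoblast IC50 served for the selectivity index.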

Structure (SMILES) | Ratio IC50 [1] | IC50 (L6) | IC50 [2] | Ratio IC50 [3] | IC50 (Leishmania donovani) | Ratio IC50 [4] | Ratio IC50 [5] | IC50 (Trypanosoma cruzi) | IC50 (Plasmodium falciparum)
CN(C)c1ccc2nc3ccc(N4CCCC4)cc3[o+]c2c1.[Cl-] | 7.7 | 13100 nM | 91 nM | 51 | 1710 nM | 2166.5 | 144.4 | 258 nM | 6 nM
[Cl-].c1cc2nc3ccc(N4CCCCC4)cc3[o+]c2cc1N1CCCCC1 | 4.8 | 5470 nM | 154 nM | 67.7 | 1140 nM | 1050 | 35.6 | 81 nM | 5 nM
CCCN(CCC)c1ccc2nc3ccc(N(CCC)CCC)cc3[o+]c2c1.[Cl-] | 165 | 400 nM | 23 nM | 23.6 | 2 nM | 165 | 17.4 | 17 nM | 2 nM
O=C(Cn1ccnc1[N+](=O)[O-])NCc1ccccc1 [BENZNIDAZOLE] | – | – | – | – | – | – | – | 866 nM | –
COc1cc([C@@H]2c3cc4c(cc3[C@H](O)[C@H]3COC(=O)[C@H]23)OCO4)cc(OC)c1OC [PODOFILOX] | – | 20 nM | – | – | – | – | – | – | –
CCCCN(CCCC)c1ccc2nc3ccc(N4CCCCC4)cc3[o+]c2c1.[Cl-] | 37 | 90 nM | 269 nM | 1.5 | 2 nM | 12.3 | 0.3 | 58 nM | 7 nM
CCN(CC)c1ccc2nc3ccc(N4CCSCC4)cc3[o+]c2c1.[Cl-] | 21.6 | 21700 nM | 1610 nM | 141.1 | 1000 nM | 2822 | 13.5 | 154 nM | 8 nM
CN(C)c1ccc2nc3ccc(N4CCCCC4)cc3[o+]c2c1.[Cl-] | 13.6 | 22500 nM | 843 nM | 129 | 1660 nM | 7740 | 26.7 | 174 nM | 3 nM
CCN(CC)c1ccc2nc3ccc(N(CC)CC)cc3[o+]c2c1.[Cl-] | 31.3 | 6700 nM | 228 nM | 185.4 | 214 nM | 2410 | 29.4 | 36 nM | 3 nM
CCCN(CCC)c1ccc2nc3ccc(N4CCOCC4)cc3[o+]c2c1.[Cl-] | 25.6 | 19300 nM | 871 nM | 47.6 | 754 nM | 3883 | 22.2 | 406 nM | 5 nM
CCCCCCN(CCCCCC)c1ccc2nc3ccc(N4CCCCC4)cc3[o+]c2c1.[Cl-] | 13.7 | 200 nM | 14 nM | 9.6 | 14 nM | 48 | 13.7 | 21 nM | 4 nM
CCCCCN(CCCCC)c1ccc2nc3ccc(N4CCCCC4)cc3[o+]c2c1.[Cl-] | 63 | 140 nM | 22 nM | 9 | 2 nM | 63 | 6.3 | 15 nM | 2 nM
CCCN(CCC)c1ccc2nc3ccc(N4CCSCC4)cc3[o+]c2c1.[Cl-] | 6 | 7010 nM | 1510 nM | 43.1 | 1170 nM | 976.7 | 4.6 | 163 nM | 7 nM
CCCN(CCC)c1ccc2nc3ccc(N4CCCC4)cc3[o+]c2c1.[Cl-] | 59.2 | 920 nM | 16 nM | 25.4 | 16 nM | 355 | 59.2 | 36 nM | 3 nM
CCN(CC)c1ccc2nc3ccc(N4CCCC4)cc3[o+]c2c1.[Cl-] | 11.9 | 7770 nM | 168 nM | 139 | 654 nM | 1390 | 46.3 | 56 nM | 6 nM
CCCN(CCC)c1ccc2nc3ccc(N4CCCCC4)cc3[o+]c2c1.[Cl-] | 8.1 | 790 nM | 238 nM | 35.1 | 98 nM | 105.3 | 3.3 | 23 nM | 8 nM
CN(C)c1ccc2nc3ccc(N4CCOCC4)cc3[o+]c2c1.[Cl-] | 47.2 | 49800 nM | 2590 nM | 9.8 | 1060 nM | 2153.9 | 19.2 | 5060 nM | 23 nM
CCN(CC)c1ccc2nc3ccc(N4CCCCC4)cc3[o+]c2c1.[Cl-] | 4.5 | 6430 nM | 245 nM | 132.8 | 1440 nM | 2390 | 26.3 | 48 nM | 3 nM
CN(C)c1ccc2nc3ccc(N4CCSCC4)cc3[o+]c2c1.[Cl-] | 1.5 | 22200 nM | 5470 nM | 36.6 | 14400 nM | 4022.5 | 4.1 | 608 nM | 6 nM
[Cl-].c1cc2nc3ccc(N4CCOCC4)cc3[o+]c2cc1N1CCOCC1 | 5.5 | 28600 nM | 8740 nM | 4 | 5180 nM | 66.5 | 3.3 | 7090 nM | 431 nM
CCCCCCCCCCCCCCCCOP(=O)([O-])OCC[N+](C)(C)C [MILTEFOSINE] | – | – | – | – | 280 nM | – | – | – | –
CCN(CC)c1ccc2nc3ccc(N4CCOCC4)cc3[o+]c2c1.[Cl-] | 2.5 | 40100 nM | 4070 nM | 13.6 | 16300 nM | 1363.6 | 9.9 | 2940 nM | 29 nM
[Cl-].c1cc2nc3ccc(N4CCCC4)cc3[o+]c2cc1N1CCCC1 | 107.7 | 3930 nM | 160 nM | 32.6 | 37 nM | 1400 | 24.6 | 121 nM | 3 nM
